According to ChEMBL document CHEMBL3797032, “Synthesis and in vitro growth inhibitory activity of novel silyl- and trityl-modified nucleosides” (Bioorg Med Chem, 2016):

Test: Growth inhibition of human U373 cells assessed as reduction in cell viability incubated for 72 hrs by MTT assay
Format: functional, U-373MG ATCC
Details: U373 MG
Outline: (§1)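 Glioma cells grown adherent: Hs683 in DMEM + 5–10% FBS, U373 in Earle's MEM + 10% FBS and 1 mM sodium pyruvate; trypan blue viability check before use. Exposed for 72 h to 0.01–100 μM, narciclasine as positive control. MTT read-out with formazan dissolved in DMSO; GI50 is the concentration giving 50% growth reduction versus untreated controls.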

Compound | GI50
COc1ccc(C(OC[C@H]2O[C@@H](n3ccc(=O)n(C(=O)c4ccccc4)c3=O)[C@H](OC(C)=O)[C@@H]2OC(C)=O)(c2ccccc2)c2ccc(OC)cc2)cc1 | 39 µM
Cc1cn([C@@H]2O[C@H](CO[Si](C)(C)C(C)(C)C)[C@@H](O)[C@H]2O)c(=O)[nH]c1=O | > 100 µM
CC(=O)O[C@@H]1[C@H](OC(C)=O)[C@@H](CO[Si](c2ccccc2)(c2ccccc2)C(C)(C)C)O[C@H]1n1ccc(=O)n(C(=O)c2ccccc2)c1=O | 26 µM
CC(C)(C)[Si](C)(C)OC[C@H]1O[C@@H](n2ccc(=O)[nH]c2=O)[C@H](O)[C@@H]1O | 71 µM
O=C1N[C@@H]2C(=C[C@H](O)[C@@H](O)[C@H]2O)c2cc3c(c(O)c21)OCO3 [NARCICLASINE] | 0.029 µM
CC(C)C(C)(C)[Si](C)(C)OC[C@H]1O[C@@H](n2ccc(=O)[nH]c2=O)[C@H](O)[C@@H]1O | > 100 µM
CC(C)[Si]1(C(C)C)OC[C@H]2O[C@@H](n3ccc(=O)[nH]c3=O)C(=O)[C@@H]2O[Si](C(C)C)(C(C)C)O1 | 71 µM
CC(C)[Si]1(C(C)C)OC[C@H]2O[C@@H](n3ccc(=O)[nH]c3=O)[C@H](O)[C@@H]2O[Si](C(C)C)(C(C)C)O1 | 81 µM
Cc1cn([C@@H]2O[C@@H]3CO[Si](C(C)C)(C(C)C)O[Si](C(C)C)(C(C)C)O[C@H]3[C@H]2O)c(=O)[nH]c1=O | 87 µM
CC(C)[Si]1(C(C)C)OC[C@H]2O[C@@H](n3ccc(=O)n(C(=O)c4ccccc4)c3=O)[C@H](O)[C@@H]2O[Si](C(C)C)(C(C)C)O1 | 29 µM

Test: Growth inhibition of human Hs683 cells assessed as reduction in cell viability incubated for 72 hrs by MTT assay
Format: functional
Details: Hs 683, 72 h
Outline: as §1

Compound | GI50
COc1ccc(C(OC[C@H]2O[C@@H](n3ccc(=O)n(C(=O)c4ccccc4)c3=O)[C@H](OC(C)=O)[C@@H]2OC(C)=O)(c2ccccc2)c2ccc(OC)cc2)cc1 | 44 µM
Cc1cn([C@@H]2O[C@H](CO[Si](C)(C)C(C)(C)C)[C@@H](O)[C@H]2O)c(=O)[nH]c1=O | 77 µM
CC(=O)O[C@@H]1[C@H](OC(C)=O)[C@@H](CO[Si](c2ccccc2)(c2ccccc2)C(C)(C)C)O[C@H]1n1ccc(=O)n(C(=O)c2ccccc2)c1=O | 35 µM
CC(C)(C)[Si](C)(C)OC[C@H]1O[C@@H](n2ccc(=O)[nH]c2=O)[C@H](O)[C@@H]1O | 84 µM
O=C1N[C@@H]2C(=C[C@H](O)[C@@H](O)[C@H]2O)c2cc3c(c(O)c21)OCO3 [NARCICLASINE] | 0.04 µM
CC(C)C(C)(C)[Si](C)(C)OC[C@H]1O[C@@H](n2ccc(=O)[nH]c2=O)[C@H](O)[C@@H]1O | > 100 µM
CC(C)[Si]1(C(C)C)OC[C@H]2O[C@@H](n3ccc(=O)[nH]c3=O)C(=O)[C@@H]2O[Si](C(C)C)(C(C)C)O1 | 70 µM
CC(C)[Si]1(C(C)C)OC[C@H]2O[C@@H](n3ccc(=O)[nH]c3=O)[C@H](O)[C@@H]2O[Si](C(C)C)(C(C)C)O1 | 83 µM
Cc1cn([C@@H]2O[C@@H]3CO[Si](C(C)C)(C(C)C)O[Si](C(C)C)(C(C)C)O[C@H]3[C@H]2O)c(=O)[nH]c1=O | 91 µM
CC(C)[Si]1(C(C)C)OC[C@H]2O[C@@H](n3ccc(=O)n(C(=O)c4ccccc4)c3=O)[C@H](O)[C@@H]2O[Si](C(C)C)(C(C)C)O1 | 29 µM
